Reference: ChEMBL document CHEMBL3596173, “Structural Requirements for CNS Active Opioid Glycopeptides” (J Med Chem, 2015)
Non-standard residues stand in square brackets, D forms with d. Residues, ends and D or L forms follow the SMILES beside them. *: point of attachment. βGlc = OC[C@H]1O[C@@H](*)[C@H](O)[C@@H](O)[C@@H]1O; Aib = CC(C)(N)C(=O)O; GABA = NCCCC(=O)O

Key:
[1] = molecular target: T1, Delta-type opioid receptor (Homo sapiens, UniProt P41143); assay: Displacement of [3H]-naltrindole from human delta opioid receptor expressed in CHO cells after 3 hrs by scintillation counting analysis; type: cell-based
How it was run: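 Binding used CHO-cell membranes bearing human δ receptor and 0.2 nM (final) [3H]naltrindole, incubated 3 h at 25 °C in 50 mM Tris-HCl pH 7.5. Nonspecific binding was defined with 100 μM naloxone. Samples were glass-fiber filtered, washed with cold buffer and scintillation counted. IC50 came from a log-probit least-squares fit and was converted to Ki as IC50/(1+S).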

[2] = molecular target: T2, Kappa-type opioid receptor (Homo sapiens, UniProt P41145); assay: Displacement of [3H]-U69593 from human kappa opioid receptor expressed in CHO cells after 60 mins by scintillation counting analysis; type: cell-based
How it was run: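 Human κ receptor stably expressed in CHO cells was used as a membrane prep. It was incubated with 1 nM (final) [3H]U69,593 for 60 min at 25 °C in 50 mM Tris-HCl pH 7.5, with 10 μM naloxone defining nonspecific binding. Samples were filtered through glass-fiber filters presoaked ≥30 min in 0.1% polyethylenimine, washed cold and scintillation counted. Ki was derived from a log-probit IC50 via IC50/(1+S).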

Mu-type opioid receptor = Mu-type opioid receptor (Homo sapiens, UniProt P35372); assay: Displacement of [3H]-DAMGO from human mu opioid receptor expressed in CHO cells after 60 mins by scintillation counting analysis; type: cell-based
How it was run: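 Membranes from CHO cells stably expressing human μ receptor were incubated with 0.25 nM (final) [3H]DAMGO in 50 mM Tris-HCl pH 7.5 for 60 min at 25 °C. Bound radioligand was separated by glass-fiber filtration with cold buffer washes and counted by scintillation. IC50 came from a least-squares log-probit fit, and Ki from IC50/(1+S).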

Mus musculus [3] = assay: Antinociceptive activity in icv dosed CD-1 mouse by 55 degC warm water tail-flick test; type: functional
How it was run: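 Male CD-1 mice (27−30 g), 8−10 per group. Compound in distilled water, given icv under light ether anaesthesia, 2 mm caudal and 2 mm lateral from bregma. 55 °C warm-water tail-flick: baseline latency taken first, and mice not responding within 5 s excluded. Retested at various times after dosing. %Antinociception = 100(test − control latency)/(10 − control latency). A50 doses derived.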

Mus musculus [4] = assay: Antinociceptive activity in iv dosed CD-1 mouse by 55 degC warm water tail-flick test; type: functional
How it was run: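 Male CD-1 mice (27−30 g), 8−10 per group. Compound in 0.9% saline, injected into the tail vein at 0.1 mL/10 g after the vein was dilated in 40 °C water. Tail immersion in 55 °C water, with baseline latency first and 5 s non-responders excluded. Tested at intervals post-dose. %Antinociception = 100(test − control latency)/(10 − control latency). A50 values obtained.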

[5] = molecular target: T1, Delta-type opioid receptor; assay: Displacement of [3H]-naltrindole from human delta opioid receptor expressed in CHO cells at 10 uM after 3 hrs by scintillation counting analysis relative to control; type: cell-based
[6] = molecular target: T2, Kappa-type opioid receptor; assay: Displacement of [3H]-U69593 from human kappa opioid receptor expressed in CHO cells at 10 uM after 60 mins by scintillation counting analysis […]; type: cell-based

T2 sequence (P41145 whole entry): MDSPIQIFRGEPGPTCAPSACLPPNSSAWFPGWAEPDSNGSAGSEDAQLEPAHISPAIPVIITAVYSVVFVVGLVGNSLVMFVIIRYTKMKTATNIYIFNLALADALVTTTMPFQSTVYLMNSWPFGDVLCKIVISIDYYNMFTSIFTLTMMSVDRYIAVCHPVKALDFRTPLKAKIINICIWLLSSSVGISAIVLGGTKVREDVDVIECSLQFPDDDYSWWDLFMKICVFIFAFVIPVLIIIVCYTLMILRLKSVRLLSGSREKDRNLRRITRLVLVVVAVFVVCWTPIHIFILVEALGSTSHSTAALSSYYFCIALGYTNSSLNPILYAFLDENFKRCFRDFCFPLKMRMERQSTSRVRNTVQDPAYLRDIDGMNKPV
T1 sequence (P41143 whole entry): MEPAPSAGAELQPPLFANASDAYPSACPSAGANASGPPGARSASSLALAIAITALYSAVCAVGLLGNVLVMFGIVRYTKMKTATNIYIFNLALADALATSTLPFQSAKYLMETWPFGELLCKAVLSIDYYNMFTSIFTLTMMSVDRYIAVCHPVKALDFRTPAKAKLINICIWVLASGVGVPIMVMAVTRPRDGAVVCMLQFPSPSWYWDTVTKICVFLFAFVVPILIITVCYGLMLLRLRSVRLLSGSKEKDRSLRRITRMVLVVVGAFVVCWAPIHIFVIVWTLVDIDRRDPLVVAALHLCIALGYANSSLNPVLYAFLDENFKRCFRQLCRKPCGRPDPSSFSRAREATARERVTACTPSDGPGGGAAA
Mu-type opioid receptor, sequence (P35372 whole entry): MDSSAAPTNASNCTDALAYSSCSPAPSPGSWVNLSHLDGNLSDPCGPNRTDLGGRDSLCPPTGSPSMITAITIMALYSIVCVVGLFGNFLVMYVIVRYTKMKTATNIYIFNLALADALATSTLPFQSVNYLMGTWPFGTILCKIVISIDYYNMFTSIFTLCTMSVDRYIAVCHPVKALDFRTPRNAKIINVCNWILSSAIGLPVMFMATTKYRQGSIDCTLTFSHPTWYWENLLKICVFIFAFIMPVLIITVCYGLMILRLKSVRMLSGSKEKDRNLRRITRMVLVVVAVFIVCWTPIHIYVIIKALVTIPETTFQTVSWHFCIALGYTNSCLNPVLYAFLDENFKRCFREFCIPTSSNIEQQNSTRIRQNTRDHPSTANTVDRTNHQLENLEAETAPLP

SMILES | Ki [1] | Ki [2] | Ki (Mu-type opioid receptor) | also measured
CC(C)C[C@H](NC(=O)[C@H](CO[C@@H]1O[C@H](CO)[C@@H](O)[C@H](O)[C@H]1O)NC(=O)[C@H](CCCCN)NC(=O)[C@H](CC(C)C)NC(=O)[C@H](C)NC(=O)[C@H](CCCCN)NC(=O)[C@H](CCC(=O)O)NC(=O)C(C)(C)NC(=O)[C@H](CC(C)C)NC(=O)[C@H](CC(N)=O)NC(=O)CCNC(=O)[C@H](Cc1ccccc1)N(C)C(=O)CNC(=O)[C@@H](C)NC(=O)[C@@H](N)Cc1ccc(O)cc1)C(N)=O | 1.4 µM | 0.2 µM | 0.0048 µM | –
CC(C)C[C@H](NC(=O)[C@H](CO[C@@H]1O[C@H](CO)[C@@H](O)[C@H](O)[C@H]1O)NC(=O)CCCNC(=O)[C@H](CC(C)C)NC(=O)[C@H](Cc1ccccc1)NC(=O)CNC(=O)[C@@H](NC(=O)[C@@H](N)Cc1ccc(O)cc1)[C@@H](C)O)C(N)=O (H-YTGFL[GABA]S(βGlc)L-NH2) | 0.015 µM | 0.071 µM | 0.0066 µM | A50 (Mus musculus [3]): 0.06 nmol; A50 (Mus musculus [4]): 2.54 µmol/kg
CC(C)C[C@H](NC(=O)[C@H](CO[C@@H]1O[C@H](CO)[C@@H](O)[C@H](O)[C@H]1O)NC(=O)[C@H](CCCCN)NC(=O)[C@H](CC(C)C)NC(=O)[C@H](C)NC(=O)[C@H](CCCCN)NC(=O)[C@H](CCC(=O)O)NC(=O)C(C)(C)NC(=O)[C@H](CC(C)C)NC(=O)[C@H](CC(N)=O)NC(=O)[C@@H]1CCCN1C(=O)[C@H](Cc1ccccc1)N(C)C(=O)CNC(=O)[C@@H](C)NC(=O)[C@@H](N)Cc1ccc(O)cc1)C(N)=O | – | 0.34 µM | 0.0088 µM | Activity [5]: 31%
CC(C)C[C@H](NC(=O)[C@H](CO)NC(=O)CCCNC(=O)[C@H](CC(C)C)NC(=O)[C@H](Cc1ccccc1)NC(=O)CNC(=O)[C@@H](NC(=O)[C@@H](N)Cc1ccc(O)cc1)[C@@H](C)O)C(N)=O (H-YTGFL[GABA]SL-NH2) | 0.0066 µM | 0.039 µM | 0.0038 µM | A50 (Mus musculus [3]): 0.06 nmol; A50 (Mus musculus [4]): >11.3 µmol/kg
CC(C)C[C@H](NC(=O)[C@H](CO[C@@H]1O[C@H](CO)[C@@H](O)[C@H](O)[C@H]1O)NC(=O)[C@H](CCCCN)NC(=O)[C@H](CC(C)C)NC(=O)[C@H](C)NC(=O)[C@H](CCC(=O)O)NC(=O)[C@H](CCC(=O)O)NC(=O)C(C)(C)NC(=O)[C@H](CC(C)C)NC(=O)[C@H](CC(N)=O)NC(=O)CNC(=O)CNC(=O)[C@H](Cc1ccccc1)N(C)C(=O)CNC(=O)[C@@H](C)NC(=O)[C@@H](N)Cc1ccc(O)cc1)C(N)=O | – | – | – | Activity [6]: 0%; Activity [5]: 0%
CC(C)C[C@H](NC(=O)[C@H](CO[C@@H]1O[C@H](CO)[C@@H](O)[C@H](O)[C@H]1O)NC(=O)[C@H](CCCCN)NC(=O)[C@H](CC(C)C)NC(=O)[C@H](C)NC(=O)[C@H](CCCCN)NC(=O)[C@H](CCC(=O)O)NC(=O)C(C)(C)NC(=O)[C@H](CC(C)C)NC(=O)[C@H](CC(N)=O)NC(=O)[C@@H]1CCCN1C(=O)CCNC(=O)[C@H](Cc1ccccc1)N(C)C(=O)CNC(=O)[C@@H](C)NC(=O)[C@@H](N)Cc1ccc(O)cc1)C(N)=O | 1.2 µM | 0.1 µM | 0.0056 µM | –
CC(C)C[C@H](NC(=O)[C@H](CO[C@@H]1O[C@H](CO)[C@@H](O)[C@H](O)[C@H]1O)NC(=O)[C@H](CCCCN)NC(=O)[C@H](CC(C)C)NC(=O)[C@H](C)NC(=O)[C@H](CCCCN)NC(=O)[C@H](CCC(=O)O)NC(=O)C(C)(C)NC(=O)[C@H](CC(C)C)NC(=O)[C@H](CC(N)=O)NC(=O)CNC(=O)[C@H](CC(C)C)NC(=O)[C@H](Cc1ccccc1)NC(=O)CNC(=O)[C@@H](NC(=O)[C@@H](N)Cc1ccc(O)cc1)[C@@H](C)O)C(N)=O (H-YTGFLGNL[Aib]EKALKS(βGlc)L-NH2) | 0.031 µM | 0.014 µM | 0.026 µM | –
CC(C)C[C@H](NC(=O)[C@H](CO[C@@H]1O[C@H](CO)[C@@H](O)[C@H](O)[C@H]1O)NC(=O)[C@H](CCCCN)NC(=O)[C@H](CC(C)C)NC(=O)[C@H](C)NC(=O)[C@H](CC(N)=O)NC(=O)[C@H](CCCCN)NC(=O)C(C)(C)NC(=O)[C@H](CC(C)C)NC(=O)[C@H](CC(N)=O)NC(=O)CNC(=O)CNC(=O)[C@H](Cc1ccccc1)N(C)C(=O)CNC(=O)[C@@H](C)NC(=O)[C@@H](N)Cc1ccc(O)cc1)C(N)=O | 0.43 µM | 0.011 µM | 0.00024 µM | –
CC(C)C[C@H](NC(=O)[C@H](CO[C@@H]1O[C@H](CO)[C@@H](O)[C@H](O)[C@H]1O)NC(=O)[C@H](CCCCN)NC(=O)[C@H](CC(C)C)NC(=O)[C@H](C)NC(=O)[C@H](CCCCN)NC(=O)[C@H](CCC(=O)O)NC(=O)C(C)(C)NC(=O)[C@H](CC(C)C)NC(=O)[C@H](CC(N)=O)NC(=O)[C@H]1CCCN1C(=O)[C@H](CC(C)C)NC(=O)[C@H](Cc1ccccc1)NC(=O)CNC(=O)[C@@H](NC(=O)[C@@H](N)Cc1ccc(O)cc1)[C@@H](C)O)C(N)=O | – | – | – | Ki ([1]; cho): 0.073 µM; Ki ([2]; cho): 0.078 µM; Ki (Mu-type opioid receptor; cho): 0.027 µM
CC(C)C[C@H](NC(=O)[C@H](CO[C@@H]1O[C@H](CO)[C@@H](O)[C@H](O)[C@H]1O)NC(=O)[C@H](CCCCN)NC(=O)[C@H](CC(C)C)NC(=O)[C@H](C)NC(=O)[C@H](CCCCN)NC(=O)[C@H](CCCCN)NC(=O)C(C)(C)NC(=O)[C@H](CC(C)C)NC(=O)[C@H](CC(N)=O)NC(=O)CNC(=O)CNC(=O)[C@H](Cc1ccccc1)N(C)C(=O)CNC(=O)[C@@H](C)NC(=O)[C@@H](N)Cc1ccc(O)cc1)C(N)=O | – | 0.43 µM | 0.021 µM | Activity [5]: 0%
CC(C)C[C@H](NC(=O)[C@H](CO[C@@H]1O[C@H](CO)[C@@H](O)[C@H](O)[C@H]1O)NC(=O)[C@H](CCCCN)NC(=O)[C@H](CC(C)C)NC(=O)[C@H](C)NC(=O)[C@H](CCCCN)NC(=O)[C@H](CCC(=O)O)NC(=O)C(C)(C)NC(=O)[C@H](CC(C)C)NC(=O)[C@H](CC(N)=O)NC(=O)[C@@H]1CCCN1C(=O)[C@@H]1CCCN1C(=O)[C@H](Cc1ccccc1)N(C)C(=O)CNC(=O)[C@@H](C)NC(=O)[C@@H](N)Cc1ccc(O)cc1)C(N)=O | 2.3 µM | 0.019 µM | 0.015 µM | –
CC(C)C[C@H](NC(=O)[C@H](CO[C@@H]1O[C@H](CO)[C@@H](O)[C@H](O)[C@H]1O)NC(=O)[C@H](CCCCN)NC(=O)[C@H](CC(C)C)NC(=O)[C@H](C)NC(=O)[C@H](CCCCN)NC(=O)[C@H](CCC(=O)O)NC(=O)C(C)(C)NC(=O)[C@H](CC(C)C)NC(=O)[C@H](CC(N)=O)NC(=O)CNC(=O)CNC(=O)[C@H](Cc1ccccc1)N(C)C(=O)CNC(=O)[C@@H](C)NC(=O)[C@@H](N)Cc1ccc(O)cc1)C(N)=O | 1.5 µM | 0.059 µM | 0.0028 µM | –
CC(C)C[C@H](NC(=O)[C@H](CO[C@@H]1O[C@H](CO)[C@@H](O)[C@H](O)[C@H]1O)NC(=O)[C@H](CCCCN)NC(=O)[C@H](CC(C)C)NC(=O)[C@H](C)NC(=O)[C@H](CCCCN)NC(=O)[C@H](CCC(=O)O)NC(=O)C(C)(C)NC(=O)[C@H](CC(C)C)NC(=O)[C@H](CC(N)=O)NC(=O)[C@H](C)NC(=O)[C@H](CC(C)C)NC(=O)[C@H](Cc1ccccc1)NC(=O)CNC(=O)[C@@H](NC(=O)[C@@H](N)Cc1ccc(O)cc1)[C@@H](C)O)C(N)=O (H-YTGFLANL[Aib]EKALKS(βGlc)L-NH2) | 0.021 µM | 0.0097 µM | 0.039 µM | –
CC(C)C[C@H](NC(=O)[C@H](CO[C@@H]1O[C@H](CO)[C@@H](O)[C@H](O)[C@H]1O)NC(=O)[C@H](CC(N)=O)NC(=O)[C@H](CC(C)C)NC(=O)[C@H](C)NC(=O)[C@H](CC(N)=O)NC(=O)[C@H](CC(N)=O)NC(=O)C(C)(C)NC(=O)[C@H](CC(C)C)NC(=O)[C@H](CC(N)=O)NC(=O)CNC(=O)CNC(=O)[C@H](Cc1ccccc1)N(C)C(=O)CNC(=O)[C@@H](C)NC(=O)[C@@H](N)Cc1ccc(O)cc1)C(N)=O | – | 0.34 µM | 0.0052 µM | Activity [5]: 22%
CC(C)C[C@H](NC(=O)[C@H](CO[C@@H]1O[C@H](CO)[C@@H](O)[C@H](O)[C@H]1O)NC(=O)[C@H](CCCCN)NC(=O)[C@H](CC(C)C)NC(=O)[C@H](C)NC(=O)[C@H](CCCCN)NC(=O)[C@H](CCC(=O)O)NC(=O)C(C)(C)NC(=O)[C@H](CC(C)C)NC(=O)[C@H](CC(N)=O)NC(=O)[C@@H]1CCCN1C(=O)CNC(=O)[C@H](Cc1ccccc1)N(C)C(=O)CNC(=O)[C@@H](C)NC(=O)[C@@H](N)Cc1ccc(O)cc1)C(N)=O | 0.84 µM | 0.045 µM | 0.0032 µM | –
